# Test results taken from ChEMBL document CHEMBL2375220, “Bispyrimidines as potent histamine H(4) receptor ligands: delineation of structure-activity relationships and detailed H(4) receptor binding mode” (J Med Chem, 2013).
# Assays:
# [1] = Half life in mouse liver microsomes; format: ADME, Microsome
# [2] = Half life in human liver microsomes; format: ADME, Microsome
# [3] = Aqueous solubility of the compound at pH 6.8 by automated polarized light microscopy analysis; format: physicochemical
# How it was run: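 Aqueous solubility at pH 6.8, measured by precipitation from DMSO solution and reported in μg/mL.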
# [4] = target: T1, Histamine H4 receptor (Homo sapiens, UniProt Q9H3N8); experiment: Displacement of [3H]histamine displacement from human recombinant histamine H4 receptor expressed in […] cells after 45 mins; format: cell-based, SK-N-MC
# [5] = target: T1, Histamine H4 receptor; experiment: Displacement of [3H]histamine displacement from human histamine H4 receptor expressed in […] cells after 60 mins; format: cell-based, SK-N-MC
# How it was run: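 Affinity at the human H4 receptor, from displacement of [3H]histamine binding. Reported as pKi, the mean ± SEM of at least three independent determinations.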
# T1 sequence (Q9H3N8 whole entry): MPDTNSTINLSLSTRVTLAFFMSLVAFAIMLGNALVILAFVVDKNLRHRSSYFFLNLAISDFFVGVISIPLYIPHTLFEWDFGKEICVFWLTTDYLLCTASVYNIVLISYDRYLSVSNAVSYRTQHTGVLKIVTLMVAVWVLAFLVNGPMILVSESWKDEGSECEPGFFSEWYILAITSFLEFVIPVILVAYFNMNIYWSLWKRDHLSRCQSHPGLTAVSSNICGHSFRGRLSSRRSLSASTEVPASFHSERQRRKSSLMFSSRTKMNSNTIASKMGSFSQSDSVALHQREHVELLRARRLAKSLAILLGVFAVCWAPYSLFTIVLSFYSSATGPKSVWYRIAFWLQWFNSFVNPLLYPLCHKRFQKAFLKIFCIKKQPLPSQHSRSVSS
compound,measurement,setting,value
CC(C)CNc1cc(N2CCN(C)CC2)nc(N)n1,half-life,[1],4 min
same,half-life,[2],> 120 min
same,solubility,[3],> 64 µg/mL
same,Ki,[4],3.16 nM
CC(C)CNc1cc(NCCNc2cc(-c3ccccc3)nc(N)n2)ncn1,Ki,[5],501 nM
CC(C)CNc1cc(N(C)CCNc2ccnc(N)n2)nc(N)n1,Ki,[5],39.8 nM
same,half-life,[1],23 min
same,half-life,[2],101 min
same,solubility,[3],> 84 µg/mL
CC(C)CCc1cc(N(C)CCNc2ccnc(N)n2)nc(N)n1,Ki,[5],10 nM
same,half-life,[1],8 min
same,half-life,[2],82 min
same,solubility,[3],> 83 µg/mL
CC(C)CNc1nccc(NCCN(C)c2cc(-c3ccccc3)nc(N)n2)n1,Ki,[5],31.6 nM
CN(CCNc1cc(-c2ccccc2)nc(N)n1)c1ccnc(N)n1,Ki,[5],79.4 nM
Nc1nccc(NCCNC(=O)c2cc3ccccc3[nH]2)n1,Ki,[5],1260 nM
Nc1nccc(NCCNC(=O)c2cc3cc(Cl)ccc3[nH]2)n1,Ki,[5],316 nM
CN(CCNc1ccnc(N)n1)C(=O)c1cc2cc(Cl)ccc2[nH]1,Ki,[5],3160 nM
CN(CCNc1ccnc(N)n1)C(=O)c1cc2ccccc2[nH]1,Ki,[5],10000 nM
Nc1nccc(NCCNc2ccnc(N)n2)n1,Ki,[5],794 nM
CC(C)CNc1cc(NCCNc2ccnc(N)n2)nc(N)n1,Ki,[5],79.4 nM
CC(C)CCc1cc(NCCNc2ccnc(N)n2)nc(N)n1,Ki,[5],25.1 nM
same,half-life,[1],18 min
same,half-life,[2],> 120 min
same,solubility,[3],> 79 µg/mL
Nc1nccc(NCCNc2cc(-c3cccc(Cl)c3)nc(N)n2)n1,Ki,[5],6.31 nM
same,half-life,[1],9 min
same,half-life,[2],51 min
same,solubility,[3],> 76 µg/mL
Nc1nc(NCCNc2cc(-c3ccccc3)nc(N)n2)cc(-c2ccccc2)n1,Ki,[5],1000 nM
CC(C)CCc1cc(NCCNc2cc(-c3ccccc3)nc(N)n2)nc(N)n1,Ki,[5],398 nM
CC(C)CNc1cc(NCCNc2cc(-c3ccccc3)nc(N)n2)nc(N)n1,Ki,[5],3160 nM
Nc1nc(NCCNc2ccncn2)cc(-c2ccccc2)n1,Ki,[5],2000 nM
Cc1nccc(NCCNc2cc(-c3ccccc3)nc(N)n2)n1,Ki,[5],39.8 nM
Nc1nc(Cl)cc(NCCNc2cc(-c3ccccc3)nc(N)n2)n1,Ki,[5],2510 nM
CC(C)CCc1cc(NCCNc2cc(Cl)nc(N)n2)nc(N)n1,Ki,[5],631 nM
CC(C)CNc1nc(NCCNc2ccnc(N)n2)cc(-c2ccccc2)n1,Ki,[5],1260 nM
CC(C)CNc1nccc(NCCNc2cc(-c3ccccc3)nc(N)n2)n1,Ki,[5],79.4 nM
CC(C)CNc1nccc(NCCNc2cc(-c3cccc(Cl)c3)nc(N)n2)n1,Ki,[5],50.1 nM
CC(C)CNc1nccc(NCCNc2ccnc(N)n2)n1,Ki,[5],79.4 nM
CC(C)CNc1cc(NCCNc2ccnc(N)n2)ncn1,Ki,[5],1000 nM
CN(CCNc1ccnc(N)n1)c1cc(-c2ccccc2)nc(N)n1,Ki,[5],10 nM
CC(C)CNc1nccc(NCCN(C)c2cc(-c3cccc(Cl)c3)nc(N)n2)n1,Ki,[5],50.1 nM
CC(C)CCc1cc(N2CCN(C)CC2)nc(N)n1,half-life,[1],< 2 min
same,half-life,[2],61 min
same,solubility,[3],> 62 µg/mL
same,Ki,[4],3.16 nM
Nc1nccc(NCCNc2cc(-c3ccccc3)nc(N)n2)n1,Ki,[4],7.94 nM
CN1CCN(c2cc(-c3ccccc3)nc(N)n2)CC1,half-life,[1],4 min
same,half-life,[2],43 min
same,solubility,[3],61 µg/mL
same,Ki,[4],7.94 nM
CN1CCN(c2cc(-c3ccc(Cl)cc3)nc(N)n2)CC1,Ki,[4],3.16 nM
CN1CCN(C(=O)c2cc3cc(Cl)ccc3[nH]2)CC1 [JNJ-7777120],half-life,[1],2 min
same,half-life,[2],> 45 min
same,solubility,[3],58 µg/mL
